Experiments:
[1] = biological target: Glutamate NMDA receptor; Grin1/Grin2a (Rattus norvegicus, UniProt P35439+Q00959); assay: Antagonist activity at rat recombinant NR1-NR2A receptor expressed in Xenopus oocytes at holding potential of -40mV by two-electrode voltage-clamp electrophysiology; type: functional, cell-based, Oocyte
Summary of the method: (§1)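 Oocytes expressing rat NR1-1a with NR2A, NR2B, NR2C or NR2D, clamped at −40 mV in Ba2+/HEPES recording solution pH 7.4, 23°C. Current evoked by 100 μM glutamate plus 30 μM glycine. Final DMSO 0.05-0.5%, 5-7 inhibitor concentrations, ≥4 oocytes each. IC50 from Hill fit of normalized mean composite data. […] Some NR2A oocytes given BAPTA-AM or K-BAPTA.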

[2] = species: Rattus norvegicus; assay: Selectivity ratio of IC50 for rat recombinant GLuR1 to IC50 for rat recombinant NR1-NR2D receptor
Summary of the method: (§2)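 Ratio of fitted IC50 values, either NR2A/NR2D or GluR1/NR2D, from two-electrode voltage-clamp Hill fits in oocytes. Where noted, calculated from IC50 values rounded to the nearest μM.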

[3] = biological target: Glutamate NMDA receptor; Grin1/Grin2b (Rattus norvegicus, UniProt P35439+Q00960); assay: Antagonist activity at rat recombinant NR1-NR2B receptor expressed in Xenopus oocytes at holding potential of -40mV by two-electrode voltage-clamp electrophysiology; type: functional, cell-based, Oocyte; summary of the method: as §1
[4] = biological target: Glutamate NMDA receptor; Grin1/Grin2c (Rattus norvegicus, UniProt P35439+Q00961); assay: Antagonist activity at rat recombinant NR1-NR2C receptor expressed in Xenopus oocytes at holding potential of -40mV by two-electrode voltage-clamp electrophysiology; type: functional, cell-based, Oocyte; summary of the method: as §1
[5] = biological target: Ionotropic glutamate receptor NMDA 1/2D (Rattus norvegicus, UniProt P35439+Q62645); assay: Antagonist activity at rat recombinant NR1-NR2D receptor expressed in Xenopus oocytes at holding potential of -40mV by two-electrode voltage-clamp electrophysiology; type: functional, cell-based, Oocyte
Summary of the method: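 Oocytes expressing rat NR1-1a with NR2A, NR2B, NR2C or NR2D, clamped at −40 mV in Ba2+/HEPES recording solution pH 7.4, 23°C. Current evoked by 100 μM glutamate plus 30 μM glycine. Final DMSO 0.05-0.5%, 5-7 inhibitor concentrations, ≥4 oocytes each. IC50 from Hill fit of normalized mean composite data. Some NR2A oocytes given BAPTA-AM or K-BAPTA.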

[6] = biological target: Glutamate receptor 1 (Rattus norvegicus, UniProt P19490); assay: Antagonist activity at rat recombinant GLuR1 expressed in Xenopus oocytes assessed as inhibition of glutamate-induced current by two-electrode voltage-clamp electrophysiology; type: functional, cell-based, Oocyte
Summary of the method: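 Two-electrode voltage clamp at −40 mV on Xenopus oocytes expressing rat GluR1, perfused with 90 NaCl, 1.0 KCl, 0.5 BaCl2, 0.005 EDTA, 10 HEPES (mM), pH 7.4, 23°C; activated by 100 μM glutamate. From 20 mM DMSO stocks, 5-7 concentrations, ≥4 oocytes each. Hill fit to mean composite curves normalized to control, minimum usually fixed at 0. Response >75% at 100 μM reported as >300 μM.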

[7] = species: Rattus norvegicus; assay: Selectivity ratio of IC50 for rat recombinant NR1-NR2A receptor to IC50 for rat recombinant NR1-NR2D receptor; summary of the method: as §2

Ionotropic glutamate receptor NMDA 1/2D, sequence (Q62645 whole entry, other chains not shown): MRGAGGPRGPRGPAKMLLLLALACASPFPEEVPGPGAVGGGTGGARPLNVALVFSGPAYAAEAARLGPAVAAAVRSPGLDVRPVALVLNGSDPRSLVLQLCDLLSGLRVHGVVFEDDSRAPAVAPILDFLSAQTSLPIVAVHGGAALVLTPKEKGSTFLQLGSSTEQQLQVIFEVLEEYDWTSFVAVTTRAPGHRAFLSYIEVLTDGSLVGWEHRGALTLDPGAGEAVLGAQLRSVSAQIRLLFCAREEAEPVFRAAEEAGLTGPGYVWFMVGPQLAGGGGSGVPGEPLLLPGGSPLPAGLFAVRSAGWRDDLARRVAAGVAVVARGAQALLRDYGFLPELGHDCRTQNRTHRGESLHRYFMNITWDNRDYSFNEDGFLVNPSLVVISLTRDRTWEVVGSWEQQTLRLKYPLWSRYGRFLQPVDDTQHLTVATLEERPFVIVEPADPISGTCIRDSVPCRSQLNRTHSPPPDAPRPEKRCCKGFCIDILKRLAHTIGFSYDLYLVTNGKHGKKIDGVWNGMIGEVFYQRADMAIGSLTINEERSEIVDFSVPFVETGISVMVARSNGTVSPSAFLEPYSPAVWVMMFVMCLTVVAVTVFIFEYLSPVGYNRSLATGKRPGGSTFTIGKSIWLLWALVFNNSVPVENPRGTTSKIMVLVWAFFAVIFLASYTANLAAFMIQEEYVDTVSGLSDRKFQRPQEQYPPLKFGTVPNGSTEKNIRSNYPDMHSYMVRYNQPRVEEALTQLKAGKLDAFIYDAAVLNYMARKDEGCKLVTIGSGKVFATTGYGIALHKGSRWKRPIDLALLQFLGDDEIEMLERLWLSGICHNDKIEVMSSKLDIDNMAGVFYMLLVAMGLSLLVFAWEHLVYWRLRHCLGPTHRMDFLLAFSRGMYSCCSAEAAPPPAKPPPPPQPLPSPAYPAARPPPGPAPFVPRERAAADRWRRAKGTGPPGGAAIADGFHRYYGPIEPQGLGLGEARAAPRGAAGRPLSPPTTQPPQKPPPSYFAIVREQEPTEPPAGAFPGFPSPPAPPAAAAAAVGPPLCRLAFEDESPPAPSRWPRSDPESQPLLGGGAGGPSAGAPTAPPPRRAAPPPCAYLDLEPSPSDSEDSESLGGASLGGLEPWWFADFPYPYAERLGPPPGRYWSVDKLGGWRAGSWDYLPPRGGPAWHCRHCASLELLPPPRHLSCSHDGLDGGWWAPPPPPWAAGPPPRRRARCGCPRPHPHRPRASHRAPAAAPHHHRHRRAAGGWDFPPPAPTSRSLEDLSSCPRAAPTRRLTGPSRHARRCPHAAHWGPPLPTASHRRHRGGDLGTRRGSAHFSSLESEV
Glutamate receptor 1, sequence (P19490 whole entry, the tested form may be a part): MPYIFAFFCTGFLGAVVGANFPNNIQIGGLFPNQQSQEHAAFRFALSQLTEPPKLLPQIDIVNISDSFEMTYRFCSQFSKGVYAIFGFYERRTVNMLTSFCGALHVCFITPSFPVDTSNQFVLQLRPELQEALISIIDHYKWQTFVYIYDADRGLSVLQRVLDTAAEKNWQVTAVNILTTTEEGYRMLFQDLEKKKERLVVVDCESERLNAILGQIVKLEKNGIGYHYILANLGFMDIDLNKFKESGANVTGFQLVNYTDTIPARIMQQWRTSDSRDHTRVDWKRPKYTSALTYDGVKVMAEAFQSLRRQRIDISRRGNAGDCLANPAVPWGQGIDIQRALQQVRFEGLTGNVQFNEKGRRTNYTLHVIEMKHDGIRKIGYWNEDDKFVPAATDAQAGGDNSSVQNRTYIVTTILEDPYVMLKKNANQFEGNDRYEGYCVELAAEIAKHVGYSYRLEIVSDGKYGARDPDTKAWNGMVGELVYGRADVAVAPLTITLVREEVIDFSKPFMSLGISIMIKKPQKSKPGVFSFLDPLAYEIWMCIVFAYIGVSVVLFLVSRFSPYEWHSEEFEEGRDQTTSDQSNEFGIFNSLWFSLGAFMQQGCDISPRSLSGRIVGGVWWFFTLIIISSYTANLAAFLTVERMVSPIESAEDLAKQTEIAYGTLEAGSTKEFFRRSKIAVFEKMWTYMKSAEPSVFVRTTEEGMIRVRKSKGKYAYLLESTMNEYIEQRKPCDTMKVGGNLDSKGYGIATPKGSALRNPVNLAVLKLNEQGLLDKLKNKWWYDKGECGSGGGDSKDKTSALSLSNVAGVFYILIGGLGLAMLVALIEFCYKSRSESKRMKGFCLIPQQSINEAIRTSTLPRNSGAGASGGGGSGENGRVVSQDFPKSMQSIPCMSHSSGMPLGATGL
Glutamate NMDA receptor; Grin1/Grin2b, sequence (Q00960 whole entry, other chains not shown): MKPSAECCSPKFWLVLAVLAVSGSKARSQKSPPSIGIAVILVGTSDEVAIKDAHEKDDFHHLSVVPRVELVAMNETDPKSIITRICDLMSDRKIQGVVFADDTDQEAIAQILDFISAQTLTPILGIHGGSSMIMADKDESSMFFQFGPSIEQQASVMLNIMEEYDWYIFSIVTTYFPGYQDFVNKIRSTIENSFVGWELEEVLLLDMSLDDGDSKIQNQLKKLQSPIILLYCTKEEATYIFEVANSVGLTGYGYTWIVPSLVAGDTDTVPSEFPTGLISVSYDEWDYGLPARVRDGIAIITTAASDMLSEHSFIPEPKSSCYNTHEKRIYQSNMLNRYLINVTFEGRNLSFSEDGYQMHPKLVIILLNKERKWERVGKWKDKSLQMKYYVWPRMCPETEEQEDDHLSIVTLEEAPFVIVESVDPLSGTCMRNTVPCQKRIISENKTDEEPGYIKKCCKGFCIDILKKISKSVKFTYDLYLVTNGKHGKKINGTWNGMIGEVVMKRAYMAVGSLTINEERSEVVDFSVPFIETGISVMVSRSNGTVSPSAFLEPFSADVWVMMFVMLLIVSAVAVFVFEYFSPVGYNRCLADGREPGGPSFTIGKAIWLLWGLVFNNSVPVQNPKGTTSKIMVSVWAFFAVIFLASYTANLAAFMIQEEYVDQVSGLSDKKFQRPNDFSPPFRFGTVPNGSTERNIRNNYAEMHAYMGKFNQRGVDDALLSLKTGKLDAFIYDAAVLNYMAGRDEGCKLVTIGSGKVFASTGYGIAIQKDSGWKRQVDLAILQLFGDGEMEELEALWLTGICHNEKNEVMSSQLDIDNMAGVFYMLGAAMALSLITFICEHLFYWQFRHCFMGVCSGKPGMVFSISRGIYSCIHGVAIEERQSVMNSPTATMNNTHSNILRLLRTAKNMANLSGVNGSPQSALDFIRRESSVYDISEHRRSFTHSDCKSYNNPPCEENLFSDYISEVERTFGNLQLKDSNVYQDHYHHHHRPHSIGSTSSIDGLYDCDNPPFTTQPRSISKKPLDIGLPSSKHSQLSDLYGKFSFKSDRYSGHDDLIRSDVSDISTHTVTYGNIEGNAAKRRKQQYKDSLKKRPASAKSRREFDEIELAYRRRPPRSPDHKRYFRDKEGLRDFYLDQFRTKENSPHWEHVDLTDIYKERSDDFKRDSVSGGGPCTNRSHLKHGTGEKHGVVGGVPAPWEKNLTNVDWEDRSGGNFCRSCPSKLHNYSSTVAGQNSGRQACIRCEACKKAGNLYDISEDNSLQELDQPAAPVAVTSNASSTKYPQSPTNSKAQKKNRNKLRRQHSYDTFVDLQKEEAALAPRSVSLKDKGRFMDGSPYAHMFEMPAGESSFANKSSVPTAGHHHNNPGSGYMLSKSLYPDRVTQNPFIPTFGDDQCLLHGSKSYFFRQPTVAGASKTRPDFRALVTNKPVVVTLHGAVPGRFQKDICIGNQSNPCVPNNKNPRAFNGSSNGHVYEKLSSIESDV
Glutamate NMDA receptor; Grin1/Grin2c, sequence (Q00961 whole entry, other chains not shown): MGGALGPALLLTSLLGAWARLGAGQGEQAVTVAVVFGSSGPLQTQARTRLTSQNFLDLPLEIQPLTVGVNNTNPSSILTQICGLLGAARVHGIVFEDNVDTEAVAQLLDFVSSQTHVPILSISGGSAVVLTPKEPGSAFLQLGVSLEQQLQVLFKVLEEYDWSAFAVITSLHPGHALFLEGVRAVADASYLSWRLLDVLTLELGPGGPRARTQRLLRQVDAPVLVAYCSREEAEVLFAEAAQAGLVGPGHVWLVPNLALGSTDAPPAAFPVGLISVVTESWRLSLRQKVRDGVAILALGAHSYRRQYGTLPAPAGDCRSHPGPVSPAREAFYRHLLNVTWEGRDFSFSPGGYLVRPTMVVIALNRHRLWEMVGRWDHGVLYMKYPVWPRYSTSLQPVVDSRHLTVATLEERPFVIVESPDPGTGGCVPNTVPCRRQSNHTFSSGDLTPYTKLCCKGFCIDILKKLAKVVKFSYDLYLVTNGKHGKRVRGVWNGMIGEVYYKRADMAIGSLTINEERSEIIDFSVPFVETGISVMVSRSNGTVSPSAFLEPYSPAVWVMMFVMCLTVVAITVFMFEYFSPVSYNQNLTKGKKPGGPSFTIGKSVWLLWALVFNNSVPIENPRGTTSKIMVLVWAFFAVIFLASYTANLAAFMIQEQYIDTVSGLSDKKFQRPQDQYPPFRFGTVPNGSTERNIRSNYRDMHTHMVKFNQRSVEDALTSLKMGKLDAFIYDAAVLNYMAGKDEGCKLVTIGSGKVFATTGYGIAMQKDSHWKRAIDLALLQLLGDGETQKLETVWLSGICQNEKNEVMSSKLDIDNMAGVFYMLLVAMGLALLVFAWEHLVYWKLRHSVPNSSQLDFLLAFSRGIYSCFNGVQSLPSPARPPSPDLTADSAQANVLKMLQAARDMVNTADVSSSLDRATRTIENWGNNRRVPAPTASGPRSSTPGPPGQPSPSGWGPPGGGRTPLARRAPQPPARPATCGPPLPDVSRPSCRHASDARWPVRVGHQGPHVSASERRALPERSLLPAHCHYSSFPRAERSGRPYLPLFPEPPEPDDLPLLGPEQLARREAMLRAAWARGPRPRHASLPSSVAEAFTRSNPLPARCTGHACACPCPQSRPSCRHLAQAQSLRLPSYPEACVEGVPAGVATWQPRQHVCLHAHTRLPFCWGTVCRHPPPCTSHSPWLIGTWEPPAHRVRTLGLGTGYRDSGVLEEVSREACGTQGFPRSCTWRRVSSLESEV

Cc1cccc(-n2c(/C=C/c3cccnc3)nc3ccc(I)cc3c2=O)c1
IC50 ([1]; read-out: IC50): > 300 µM
Ratio IC50 [2]: 1
IC50 ([3]; read-out: IC50): > 300 µM
IC50 [4]: 241 µM
IC50 [5]: > 300 µM
IC50 [6]: > 300 µM

O=C(O)c1ccc(-n2c(/C=C/c3ccccc3)nc3ccccc3c2=O)cc1
IC50 ([1]; read-out: IC50): 84 µM
Ratio IC50 [2]: 1
IC50 ([3]; read-out: IC50): 85 µM
IC50 [5]: 33 µM
IC50 [6]: 25 µM
Ratio IC50 [7]: 3

O=C(O)c1ccc(-n2c(/C=C/c3ccccc3O)nc3ccccc3c2=O)cc1
IC50 ([1]; read-out: IC50): 20 µM
Ratio IC50 [2]: 2
IC50 ([3]; read-out: IC50): 18 µM
IC50 [5]: 18 µM
IC50 [6]: 36 µM
Ratio IC50 [7]: 1

O=C(O)c1ccc(-n2c(/C=C/c3cccc([N+](=O)[O-])c3)nc3cccc(Cl)c3c2=O)cc1
IC50 ([1]; read-out: IC50): > 300 µM
IC50 ([3]; read-out: IC50): 110 µM
IC50 [4]: 22 µM
IC50 [5]: 14 µM
IC50 [6]: > 300 µM

COc1cccc(/C=C/c2nc3ccccc3c(=O)n2-c2ccc(C(=O)O)cc2)c1
IC50 ([1]; read-out: IC50): 24 µM
Ratio IC50 [2]: 3
IC50 ([3]; read-out: IC50): 36 µM
IC50 [5]: 9 µM
IC50 [6]: 27 µM
Ratio IC50 [7]: 3

O=C(O)c1ccc(-n2c(/C=C/c3cccc([N+](=O)[O-])c3)nc3cc4c(cc3c2=O)OCO4)cc1
IC50 ([1]; read-out: IC50): 112 µM
IC50 ([3]; read-out: IC50): 162 µM
IC50 [4]: 40 µM
IC50 [5]: 36 µM
IC50 [6]: > 300 µM
Ratio IC50 [7]: 3

COc1ccc2nc(/C=C/c3ccc([N+](=O)[O-])cc3)n(-c3ccc(C(=O)O)cc3)c(=O)c2c1
IC50 ([1]; read-out: IC50): 197 µM
IC50 ([3]; read-out: IC50): 206 µM
IC50 [4]: 13 µM
IC50 [5]: 7 µM
IC50 [6]: > 300 µM
Ratio IC50 [7]: 28

Cc1ccccc1/C=C/c1nc2ccccc2c(=O)n1-c1ccc(C(=O)O)cc1
IC50 ([1]; read-out: IC50): 86 µM
Ratio IC50 [2]: 1
IC50 ([3]; read-out: IC50): 93 µM
IC50 [5]: 81 µM
IC50 [6]: 62 µM
Ratio IC50 [7]: 1

Cc1ccc(-n2c(/C=C/c3cccnc3)nc3ccc(I)cc3c2=O)cc1
IC50 ([1]; read-out: IC50): > 300 µM
Ratio IC50 [2]: 1
IC50 ([3]; read-out: IC50): > 300 µM
IC50 [4]: > 300 µM
IC50 [5]: > 300 µM
IC50 [6]: > 300 µM

COc1ccc2nc(/C=C/c3ccc([N+](=O)[O-])cc3)n(-c3cccc(C(=O)O)c3)c(=O)c2c1
IC50 ([1]; read-out: IC50): 238 µM
IC50 ([3]; read-out: IC50): 238 µM
IC50 [4]: 21 µM
IC50 [5]: 16 µM
IC50 [6]: > 300 µM
Ratio IC50 [7]: 15

Cc1ccc2nc(CCc3ccccc3)n(-c3ccc(C(=O)O)cc3)c(=O)c2c1
IC50 ([1]; read-out: IC50): > 300 µM
IC50 ([3]; read-out: IC50): 78 µM
IC50 [4]: 184 µM
IC50 [5]: 282 µM
IC50 [6]: > 300 µM

Cc1ccc(/C=C/c2nc3ccccc3c(=O)n2-c2ccc(C(=O)O)cc2)cc1
IC50 ([1]; read-out: IC50): 41 µM
IC50 ([3]; read-out: IC50): 138 µM
IC50 [5]: 17 µM
IC50 [6]: > 300 µM
Ratio IC50 [7]: 2

O=C(O)c1ccc(-n2c(/C=C/c3ccc(C(F)(F)F)cc3)nc3ccccc3c2=O)cc1
IC50 ([1]; read-out: IC50): 61 µM
Ratio IC50 [2]: 16
IC50 ([3]; read-out: IC50): 55 µM
IC50 [5]: 15 µM
IC50 [6]: 233 µM
Ratio IC50 [7]: 4

O=C(O)c1cccc(-n2c(/C=C/c3ccc([N+](=O)[O-])cc3)nc3ccc(I)cc3c2=O)c1
IC50 ([1]; read-out: IC50): > 300 µM
IC50 ([3]; read-out: IC50): 279 µM
IC50 [4]: 9 µM
IC50 [5]: 8 µM
IC50 [6]: > 300 µM

O=C(O)COc1ccc(/C=C/c2nc3ccccc3c(=O)n2-c2ccc(C(=O)O)cc2)cc1
IC50 ([1]; read-out: IC50): > 300 µM
Ratio IC50 [2]: 1
IC50 ([3]; read-out: IC50): > 300 µM
IC50 [4]: > 300 µM
IC50 [5]: > 300 µM
IC50 [6]: > 300 µM

COc1ccc(-n2c(/C=C/c3cccnc3)nc3ccc(I)cc3c2=O)cc1
IC50 ([1]; read-out: IC50): > 300 µM
Ratio IC50 [2]: 1
IC50 ([3]; read-out: IC50): > 300 µM
IC50 [4]: > 300 µM
IC50 [5]: > 300 µM
IC50 [6]: > 300 µM

O=C(O)c1ccc(/C=C/c2nc3ccccc3c(=O)n2-c2ccc(C(=O)O)cc2)cc1
IC50 ([1]; read-out: IC50): > 300 µM
Ratio IC50 [2]: 1
IC50 ([3]; read-out: IC50): > 300 µM
IC50 [4]: > 300 µM
IC50 [5]: > 300 µM
IC50 [6]: > 300 µM

O=C(O)c1ccc(-n2c(/C=C/c3cccc([N+](=O)[O-])c3)nc3ccc(Cl)cc3c2=O)cc1
Ratio IC50 [2]: 7
Ratio IC50 [7]: 16

O=c1c2ccccc2nc(/C=C/c2cccc([N+](=O)[O-])c2)n1-c1ccccc1
IC50 ([1]; read-out: IC50): > 300 µM
Ratio IC50 [2]: 1
IC50 ([3]; read-out: IC50): > 300 µM
IC50 [4]: > 300 µM
IC50 [5]: > 300 µM
IC50 [6]: > 300 µM

O=C(O)c1ccc(-n2c(/C=C/c3ccccc3C(F)(F)F)nc3ccccc3c2=O)cc1
IC50 ([3]; read-out: IC50): > 300 µM
IC50 [5]: 28 µM
IC50 [6]: > 300 µM

Cc1nc2ccc(I)cc2c(=O)n1-c1ccc(C(=O)O)cc1
IC50 ([1]; read-out: IC50): > 300 µM
Ratio IC50 [2]: 1
IC50 ([3]; read-out: IC50): > 300 µM
IC50 [4]: > 300 µM
IC50 [5]: > 300 µM
IC50 [6]: > 300 µM

C=CCOc1ccc(/C=C/c2nc3ccccc3c(=O)n2-c2ccc(C(=O)O)cc2)cc1
IC50 ([1]; read-out: IC50): > 300 µM
IC50 ([3]; read-out: IC50): 144 µM
IC50 [4]: 111 µM
IC50 [5]: 30 µM
IC50 [6]: > 300 µM

N#Cc1ccc(/C=C/c2nc3ccccc3c(=O)n2-c2ccc(C(=O)O)cc2)cc1
IC50 ([1]; read-out: IC50): 94 µM
IC50 ([3]; read-out: IC50): 106 µM
IC50 [4]: 28 µM
IC50 [5]: 34 µM
IC50 [6]: > 300 µM
Ratio IC50 [7]: 3

O=C(O)c1ccc(-n2c(/C=C/c3ccc([N+](=O)[O-])cc3)nc3ccc(I)cc3c2=O)cc1
IC50 ([1]; read-out: IC50): > 300 µM
IC50 ([3]; read-out: IC50): > 300 µM
IC50 [4]: 2 µM
IC50 [5]: 1 µM
IC50 [6]: > 300 µM
Ratio IC50 [7]: > 150

O=C(O)c1ccc(-n2c(/C=C/c3ccc4ccccc4c3)nc3ccccc3c2=O)cc1
IC50 ([1]; read-out: IC50): 21 µM
IC50 ([3]; read-out: IC50): 31 µM
IC50 [4]: 14 µM
IC50 [5]: 6 µM
IC50 [6]: > 300 µM
Ratio IC50 [7]: 4

O=C(O)c1ccc(-n2c(/C=C/c3ccc4c(c3)OCCO4)nc3ccccc3c2=O)cc1
IC50 ([1]; read-out: IC50): > 300 µM
IC50 ([3]; read-out: IC50): 262 µM
IC50 [4]: 26 µM
IC50 [5]: 16 µM
IC50 [6]: > 300 µM

COc1ccc2nc(/C=C/c3cccc(C(=O)O)c3)n(-c3ccc(C(=O)O)cc3)c(=O)c2c1
IC50 ([1]; read-out: IC50): > 300 µM
IC50 ([3]; read-out: IC50): > 300 µM
IC50 [4]: > 300 µM
IC50 [5]: 131 µM
IC50 [6]: > 300 µM

COc1ccc2nc(/C=C/c3cccc([N+](=O)[O-])c3)n(-c3ccc(C#N)cc3)c(=O)c2c1
IC50 ([1]; read-out: IC50): > 300 µM
Ratio IC50 [2]: 1
IC50 ([3]; read-out: IC50): > 300 µM
IC50 [4]: > 300 µM
IC50 [5]: > 300 µM
IC50 [6]: > 300 µM

O=c1c2cc(I)ccc2nc(/C=C/c2cccnc2)n1-c1cccc([N+](=O)[O-])c1
IC50 ([1]; read-out: IC50): > 300 µM
Ratio IC50 [2]: 1
IC50 ([3]; read-out: IC50): > 300 µM
IC50 [4]: > 300 µM
IC50 [5]: > 300 µM
IC50 [6]: > 300 µM

Cc1cccc(/C=C/c2nc3ccccc3c(=O)n2-c2ccc(C(=O)O)cc2)c1
IC50 ([1]; read-out: IC50): 21 µM
IC50 ([3]; read-out: IC50): 34 µM
IC50 [5]: 18 µM
IC50 [6]: > 300 µM
Ratio IC50 [7]: 1

O=C(O)c1ccc(-n2c(/C=C/c3cccc([N+](=O)[O-])c3)nc3ccc([N+](=O)[O-])cc3c2=O)cc1
IC50 ([1]; oocyte): Not Active
IC50 ([3]; oocyte): Not Active
IC50 [4]: 204 µM
IC50 [5]: 90 µM
IC50 [6]: > 300 µM

O=C(O)c1ccc(-n2c(/C=C/c3ccc([N+](=O)[O-])cc3)nc3c(Cl)cc(Cl)cc3c2=O)cc1
IC50 ([1]; read-out: IC50): > 300 µM
IC50 ([3]; read-out: IC50): > 300 µM
IC50 [4]: 9 µM
IC50 [5]: 6 µM
IC50 [6]: > 300 µM

COc1ccc2nc(/C=C/c3cccc([N+](=O)[O-])c3)n(-c3ccc(C(N)=O)cc3)c(=O)c2c1
IC50 ([1]; read-out: IC50): > 300 µM
Ratio IC50 [2]: 1
IC50 ([3]; read-out: IC50): 82 µM
IC50 [4]: 58 µM
IC50 [5]: > 300 µM
IC50 [6]: > 300 µM
